Experimental data as given in BindingDB's records for doi:10.1021/jm00104a019 (Searle Research & Development, 1993).
pIC50: −log10 of the molar value. Where a SMILES comes first, the peptide text is derived from it.

These compounds were tested against Integrin alpha-IIb/beta-3 (Homo sapiens, UniProt P08514+P05106) (assay: Inhibition of platelet aggregation (PRP)).
How it was run: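 Aggregation of platelets in platelet-rich plasma was induced with ADP, and inhibition of this aggregation was measured.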

Integrin alpha-IIb/beta-3, sequence (P05106 27-788 limits assumed): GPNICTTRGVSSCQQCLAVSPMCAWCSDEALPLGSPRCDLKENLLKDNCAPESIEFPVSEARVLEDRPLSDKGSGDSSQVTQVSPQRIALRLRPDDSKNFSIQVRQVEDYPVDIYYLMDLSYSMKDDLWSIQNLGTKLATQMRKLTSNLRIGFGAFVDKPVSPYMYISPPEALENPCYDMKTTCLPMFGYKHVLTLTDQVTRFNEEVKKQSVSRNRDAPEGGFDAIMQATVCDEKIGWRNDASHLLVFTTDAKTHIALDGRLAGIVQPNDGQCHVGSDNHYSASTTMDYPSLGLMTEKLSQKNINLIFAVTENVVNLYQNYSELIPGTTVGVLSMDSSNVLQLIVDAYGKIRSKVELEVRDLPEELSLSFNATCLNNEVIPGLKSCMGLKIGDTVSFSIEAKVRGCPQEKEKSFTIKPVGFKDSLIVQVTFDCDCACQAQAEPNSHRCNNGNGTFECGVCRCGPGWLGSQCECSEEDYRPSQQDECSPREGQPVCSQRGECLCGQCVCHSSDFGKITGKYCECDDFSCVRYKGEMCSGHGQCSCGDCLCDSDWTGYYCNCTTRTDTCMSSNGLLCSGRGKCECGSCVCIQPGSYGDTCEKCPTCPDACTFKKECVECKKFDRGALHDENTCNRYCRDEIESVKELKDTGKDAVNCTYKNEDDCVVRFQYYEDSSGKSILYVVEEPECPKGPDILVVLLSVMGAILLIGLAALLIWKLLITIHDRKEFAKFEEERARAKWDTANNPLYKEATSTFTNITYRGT
Integrin alpha-IIb/beta-3, sequence (P08514 32-887 limits assumed): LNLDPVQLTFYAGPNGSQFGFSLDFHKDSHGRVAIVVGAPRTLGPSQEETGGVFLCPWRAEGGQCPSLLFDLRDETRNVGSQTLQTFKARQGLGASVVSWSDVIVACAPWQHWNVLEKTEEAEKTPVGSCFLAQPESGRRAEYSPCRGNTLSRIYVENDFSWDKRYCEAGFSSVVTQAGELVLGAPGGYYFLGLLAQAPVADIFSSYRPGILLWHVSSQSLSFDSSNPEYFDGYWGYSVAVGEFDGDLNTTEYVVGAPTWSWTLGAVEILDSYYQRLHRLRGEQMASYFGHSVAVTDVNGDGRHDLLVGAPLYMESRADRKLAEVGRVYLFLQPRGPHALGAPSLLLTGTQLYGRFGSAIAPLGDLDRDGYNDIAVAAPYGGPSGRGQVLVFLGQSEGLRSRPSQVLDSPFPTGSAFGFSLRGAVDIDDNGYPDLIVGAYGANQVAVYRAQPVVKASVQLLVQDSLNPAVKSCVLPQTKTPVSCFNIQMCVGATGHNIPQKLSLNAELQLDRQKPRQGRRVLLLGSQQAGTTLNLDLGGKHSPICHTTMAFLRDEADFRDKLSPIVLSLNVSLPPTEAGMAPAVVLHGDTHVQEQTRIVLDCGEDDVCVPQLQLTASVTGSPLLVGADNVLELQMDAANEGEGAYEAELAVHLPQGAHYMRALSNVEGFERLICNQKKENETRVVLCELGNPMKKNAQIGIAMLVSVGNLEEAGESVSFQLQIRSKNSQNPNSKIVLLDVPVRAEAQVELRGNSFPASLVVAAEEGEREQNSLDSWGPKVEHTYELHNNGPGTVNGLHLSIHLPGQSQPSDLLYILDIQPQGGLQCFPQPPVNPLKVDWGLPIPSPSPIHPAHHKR
Integrin alpha-IIb/beta-3, sequence (P08514 891-1039 limits assumed): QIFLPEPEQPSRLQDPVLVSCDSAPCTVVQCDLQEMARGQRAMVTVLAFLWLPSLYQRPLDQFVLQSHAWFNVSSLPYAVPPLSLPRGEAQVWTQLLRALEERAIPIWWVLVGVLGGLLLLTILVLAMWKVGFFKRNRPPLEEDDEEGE

Structure (SMILES) | pIC50
N=C(N)NCCCCCCCC(=O)N[C@@H](CC(=O)O)C(=O)NCCc1ccccc1 | 4.22
N=C(N)NCCCCCCCC(=O)N[C@@H](CC(=O)O)C(=O)N[C@@H](Cc1ccccc1)c1nnn[nH]1 | 5.40
NC(N)=NCCC[C@H](N)C(=O)NCC(=O)N[C@@H](CC(=O)O)C(=O)N[C@@H](Cc1ccccc1)C(=O)O (H-RGDF-OH) | 4.40
N=C(N)NCCCCCCCC(=O)N[C@@H](CC(=O)O)C(=O)N[C@@H](Cc1ccccc1)C(=O)O [N-(1-Carboxy-2-phenyl-ethyl)-3-[8-(diaminomethyl-amino)-octanoylamino]-succinamic acid] | 5.80
